A selection: hits, their analogues and other compounds. The true share with any hit is near 0.73%.
PKD1 inh – inhibitors of human PKD1 kinase, biochemical, fluorescence polarization | Serine/threonine-protein kinase D1 (Homo sapiens), Q15139 | PKD1 kinase fluorescence polarization assay | inhibition, % (concentration not given with the values) | 200,000 tested, 0.056% active; in the data active means inhibition above about 50%
Arbovirus anti – antivirals against arbovirus infection, primary screen, cell-based, full library, 10K replicate subset | AID 1251, 2008 | 200,000 tested, 0.37% active | arbovirus infection cell-based antiviral screen | inhibition, % at 10 µM; in the data active means inhibition above about 30%
TNAP inh hi DEA – human TNAP enzyme inhibitors, primary screen, biochemical, luminescent, high phosphate acceptor level, uHTS | purified TNAP, CDP-star luminescence, 1 M DEA | 200,000 tested, 0.03% active | inhibition, % at 20 µM;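 active means over 50% inhibition of tissue-nonspecific alkaline phosphatase at 20 µM in the single-dose screen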;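 further: plate controls were DMSO wells for no effect and EDTA-quenched wells as full inhibition for full effect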
Target sequence (P05186 whole entry, looked up): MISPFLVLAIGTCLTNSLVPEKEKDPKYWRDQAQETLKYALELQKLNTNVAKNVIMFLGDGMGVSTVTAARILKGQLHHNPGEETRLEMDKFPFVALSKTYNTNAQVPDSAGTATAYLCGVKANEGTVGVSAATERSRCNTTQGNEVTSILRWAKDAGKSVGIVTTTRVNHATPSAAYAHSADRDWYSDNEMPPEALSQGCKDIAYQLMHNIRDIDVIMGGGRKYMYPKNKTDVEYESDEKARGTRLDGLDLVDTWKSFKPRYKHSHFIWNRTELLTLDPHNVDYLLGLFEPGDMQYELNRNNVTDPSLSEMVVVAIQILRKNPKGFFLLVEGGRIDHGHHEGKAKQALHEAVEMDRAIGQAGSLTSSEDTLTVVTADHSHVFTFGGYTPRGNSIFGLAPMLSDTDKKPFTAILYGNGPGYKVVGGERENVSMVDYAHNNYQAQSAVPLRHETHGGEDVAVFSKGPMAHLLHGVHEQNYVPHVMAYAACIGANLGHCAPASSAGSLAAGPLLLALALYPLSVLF
TNAP inh no acc – human TNAP enzyme inhibitors, primary screen, biochemical, luminescent, no phosphate acceptor, uHTS; purified TNAP, CDP-star luminescence, 30 min; 200,000 tested, 0.26% active; Alkaline phosphatase, tissue-nonspecific isozyme (Homo sapiens), P05186; inhibition, % at 20 µM;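 active means tissue-nonspecific alkaline phosphatase inhibition above about 50% at 20 µM in the single-dose screen, limit read from the data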;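 further: 0% = DMSO negative control and 100% = EDTA positive control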
TNAP act hiacc – TNAP activators at high phosphate acceptor level, primary screen, biochemical, luminescence, uHTS | purified TNAP, CDP-star luminescence, 1 M DEA, 30 min; active compounds read high; 0 = EDTA background, 1 = DMSO-only activity | activation factor at 20 µM | 200,000 tested, under 10 active | AID 1136, 2008;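 active means activation factor at least 2 at 20 µM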
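Assay system: human TNAP; Input: enzyme diluted 1/800 final; Reagent: CDP-star luminogenic substrate at 100 µM final; Timing: 30 min, room temperature; Signal: luminescence; Evaluation: TNAP activation factor scaled between EDTA and DMSO control wells.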
* = called active by the depositor; . = no result given; ! = not active in a repeat.

SMILES	PKD1 inh	Arbovirus anti	TNAP inh hi DEA	TNAP inh no acc	TNAP act hiacc
Oc1ccc(/C=N/Nc2cc(N3CCOCC3)nc(N3CCOCC3)n2)cc1O	19	-18	9	67*	0.9
CCOC(=O)C1=C(C)N(CCCC(=O)NCc2ccc3c(c2)OCO3)C(=O)NC1c1ccc(Br)cc1 (stereo unspecified)	-5	5	0	-6	1
CCCC(C)NC(=O)COc1ccc(Sc2ccc(OCC(=O)NC(C)CCC)cc2)cc1 (stereo unspecified)	1	-4	-4	-50	1
Cn1cccc1C(=O)NC(=O)COC(=O)c1cc(S(=O)(=O)N2CCCCC2)ccc1Cl	91*	6	0	-6	1
CN1/C(=C\C=C2/SC(=S)N(CC(=O)O)C2=O)C(C)(C)c2ccccc21	-5	11	50*	52*	0.5
O=C(c1ccco1)N1CCN(c2nc(-c3ccc(F)cc3)cs2)CC1	1	31*	-4	-10	1
Nc1ccn([C@@H]2O[C@H](CO)[C@@H](O)C2O)c(=O)n1 (stereo partly specified)	.	-12	-6	-9	1.1
CC(C)CCOC(=O)C1C(c2ccccc2)C(C(=O)O)C1c1ccccc1 (stereo unspecified)	4	15	-1	-12	1
O=C(NOC(=O)c1ccccc1Cl)c1cccs1	-5	4	0	-6	1
COC(=O)c1c(NC(=O)c2ccc(C)o2)sc2c1CCCCC2	-11	5	-3	-4	1
COc1ccc(CNC(=O)COC(=O)c2n[nH]c3ccccc23)cc1OC	-1	4	1	43	1
O=C(COC(=O)c1cc[n+]([O-])cc1)Nc1ccc([N+](=O)[O-])cc1	3	3	-4	-2	1
O=C1C2C3C=CC(C3)C2C(=O)N1c1n[nH]c(CCc2ccccc2)n1 (stereo unspecified)	1	5	2	68*	1
O=C(OCc1csc(-c2ccccc2)n1)c1ccccc1O	-4	2	-4	-9	1
O=C(Nc1ccccc1C(=O)NCc1ccccc1)c1ccccc1Br	-5	5	-2	4	1
CC(=O)Nc1cc(-c2ccc(Cl)cc2)[nH]n1	2	-1	-4	88*	1
COc1cc(OC)cc(-c2cc(NC(C)=O)n[nH]2)c1	-5	2	-4	1	1
COc1ccc(OC)c([C@@H]2OCCC=C[C@H]2C)c1	-13	-1	0	-9	1
O=S1(=O)N=C(Nc2nncs2)c2ccccc21	-3	2	9	61*	0.9
CC(C)(Oc1ccc(Cl)cc1)C(=O)NC1=NN(c2ccccc2)C(=O)C1	-2	35*	-1	-14	1
O=C(N/N=C/c1ccc(O)c(O)c1)c1ccc(CSc2cccc3cccnc23)cc1	5	-12	21	57*	0.8
Cc1cc(C(=O)O)ccc1-c1ccc(/C=C2\NC(=O)N(Cc3ccccc3Cl)C2=O)o1	1	14	6	3	0.9
Cc1ccnc(NC(=O)c2c(O)c3ccccc3n(C)c2=O)c1	.	.	-8	3	1.1
COc1ccc(-c2[nH]ncc2CN(C)C(C)c2ccncn2)c(F)c1 (stereo unspecified)	2	5	-5	63*	1.1
Cc1ccc(N=C2NC(=O)C(CC(=O)O)S2)cc1 (stereo unspecified)	0	-2	-4	64*	1
SMILES	PKD1 inh	Arbovirus anti	TNAP inh hi DEA	TNAP inh no acc	TNAP act hiacc
CC(=O)NC(=S)Nc1ccc(S(=O)(=O)Nc2nc(C)cc(C)n2)cc1	5	0	-5	-20	1
N#Cc1c(-c2ccccc2)nc(SCC(=O)N(c2ccccc2)c2ccccc2)[nH]c1=O	-8	33*	-3	-9	1
CC(=O)Nc1ccc(SCC(=O)N(C)C2CCS(=O)(=O)C2)cc1 (stereo unspecified)	1	4	-3	-7	1
O=C(O)CSc1nc(-c2ccc(Cl)cc2)nc2c1oc1ccccc12	-2	35*	-3	-7	1
CCc1cc2c(=O)c(-c3cscn3)coc2c(CN(C)C)c1O	-7	38*	-2	-11	1
Cc1ccc(C2NCCS2)cc1 (stereo unspecified)	-2	-6	2	63*	1
Clc1ccccc1-c1nc(-c2ccccc2)n[nH]1	-1	1	3	91*	1
Cc1ccc(-c2cc(C(=O)N/N=C/c3ccco3)[nH]n2)cc1	1	1	15	87*	0.9
CC1Cc2ccccc2N1C(=O)CSc1ccccc1 (stereo unspecified)	-6	30*	-7	-12	1.1
O=C1CCCC2=C1C(c1ccncc1)n1c(nc3ccccc31)N2 (stereo unspecified)	-3	1	-3	20	1
CC(C)CSC1=NSC2=NC(=O)/C(=C\c3coc4ccccc4c3=O)C(=N)N12	-11	52*	6	13	0.9
CCOc1ccc(-n2c(=O)[nH]c3sc4c(c3c2=O)CCCC4)cc1	-7	40*	-7	0	1.1
N#Cc1c(-c2ccccc2)nc(SCC(=O)Nc2nnc(C(F)(F)F)s2)[nH]c1=O	-7	73*	-7	-14	1.1
Cc1ccccc1C(=O)NNC(=O)CSc1nc(-c2ccccc2)cc(=O)[nH]1	-8	5	-4	75*	1
N#CCSc1nc(N)c(C#N)c(C2CCCCC2)c1C#N	-2	34*	-5	-9	1.1
O=C(CCCN1C(=O)/C(=C/c2cccs2)SC1=S)Nc1cccc(C(=O)O)c1	1	38*	7	8	0.9
CC1CC(=O)C2=C(C1)Nc1nc3ccccc3n1C2c1cccnc1 (stereo unspecified)	2	-9	-3	53*	1
COc1cccc(/C=N/NC(=O)c2cc(-c3cccn3C)n[nH]2)c1O	-7	-19	2	-157	1
CSc1ccccc1NC(=S)N/N=C/c1cccn1Cc1ccc(F)cc1	11	5	-3	-13	1
COC(=O)c1ccc(NC(=O)c2ccccc2NS(C)(=O)=O)cc1	-5	52*	1	-7	1
CCOC(=O)C1=C(C)Nc2ncnn2C1c1ccccc1F (stereo unspecified)	2	-1	-1	-19	1
COc1ccccc1-n1c(C)cc(/C=C2/C(=N)N3C(=NC2=O)SN=C3S(C)(=O)=O)c1C	1	35*	-4	-4	1
CCOC(=O)c1ccc(N2C(=O)C3C(/C=C/c4ccccc4)OC4(C(=O)c5ccccc5C4=O)C3C2=O)cc1 (stereo unspecified)	-8	73*	-5	-14	1.1
CCn1c(O)c(/C=C2\C=Nc3ccccc32)sc1=O	-6	2	1	10	1
OCC1(Cc2ccccc2)CCN(Cc2ccc(C(F)(F)F)cc2)CC1	-3	-13	-2	-1	1
